According to ChEMBL document CHEMBL5653614, “Rescue of fragile X syndrome phenotypes in Fmr1 KO mice by the small-molecule PAK inhibitor FRAX486” (Proc Natl Acad Sci U S A, 2013):
The source made the active and inactive calls. No cut-off for these calls is given here.

Key:
Mus musculus [1] = test: Protective activity in Fmr1 knockout FVB.129P2-Fmr1tm1Cgr/J mouse assessed as decrease in apical dendritic spine density in layer II/III pyramidal neurons segment 5 at 20 mg/kg, sc and measured after 8 hrs by Golgi-Cox technique analysis; format: functional, organism-based
In short: (§1)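 Adult male WT and Fmr1 KO FVB mice given 20 mg/kg s.c. or vehicle; brains collected 8 h later and Golgi stained. Apical dendrites of layer II/III pyramidal neurons in temporal cortex, originating 50–100 µm from the soma, were divided into ten 10-µm segments and spines counted. 40–60 neurons from 4–6 mice per group; one-way ANOVA.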

[2] = Tmax in FVB.129P2 mouse plasma at 20 mg/kg,sc by LC-MS/MS analysis; format: ADME, organism-based
In short: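 WT FVB.129P2 mice received a single s.c. injection of 20 mg/kg FRAX486 in 20% (wt/vol) hydroxypropyl-β-cyclodextrin. Blood was collected at time points from 15 min to 24 h, n = 2–3 per point. Plasma drug levels were quantified by LC-MS/MS and reported as mean ± SEM.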

Mus musculus [3] = test: Protective activity in Fmr1 knockout FVB.129P2-Fmr1tm1Cgr/J mouse model of Fragile X syndrome assessed as decrease in distance travelled at 20 mg/kg, sc for 5 days and measured during 18 to 30 mins by open field assay; format: functional, organism-based; conditions: time 5.0 day
In short: (§2)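 Adult male WT and Fmr1 KO mice dosed s.c. at 20 mg/kg or vehicle for 5 d; tested 4–5.5 h after dosing. Single mouse in a novel open field for 30 min, tracked by infrared sensors in 1-min bins; bar-graph values averaged over minutes 18–30. Mice beyond 2 SD in total distance, or immobile for 5 consecutive minutes, were excluded.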

Mus musculus [4] = test: Protective activity in Fmr1 knockout FVB.129P2-Fmr1tm1Cgr/J mouse assessed as decrease in apical dendritic spine density in layer II/III pyramidal neurons segment 4 at 20 mg/kg, sc and measured after 8 hrs by Golgi-Cox technique analysis; format: functional, organism-based; in short: as §1
Mus musculus [5] = test: Protective activity in Fmr1 knockout FVB.129P2-Fmr1tm1Cgr/J mouse model of Fragile X syndrome assessed as decrease in time spent in moving at 20 mg/kg, sc for 5 days and measured for 30 mins by open field assay; format: functional, organism-based; conditions: time 5.0 day; in short: as §2
Mus musculus [6] = test: Protective activity in Fmr1 knockout FVB.129P2-Fmr1tm1Cgr/J mouse assessed as decrease in apical dendritic spine density in layer II/III pyramidal neurons segment 8 at 20 mg/kg, sc and measured after 8 hrs by Golgi-Cox technique analysis; format: functional, organism-based; in short: as §1
Mus musculus [7] = test: (§3) Anti-seizure activity against 124dB loud auditory stimulus induced Fmr1 knockout FVB.129P2-Fmr1tm1Cgr/J mouse model of audiogenic seizure assessed as decrease in sound-induced seizure at 10 mg/kg,sc for 5 days followed by audiogenic seizure induction after 8 hrs post-treatment by audiogenic seizure assay (Rvb=96%); format: functional; design: scale not given: the % may be the effect or the level left; conditions: time 5 day
In short: (§4)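 Adult male Fmr1 KO mice given 10 or 20 mg/kg s.c. daily for 5 d in 20% hydroxypropyl-β-cyclodextrin vehicle. AGS assay run 8 h after the final injection: 2 min acclimation in an acrylic chamber, then a 124 dB auditory stimulus. Incidence of wild running and seizure recorded; χ2 comparison with vehicle.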

Mus musculus [8] = test: Protective activity in FVB.129P2-Pde6b+ Tyr c-ch/AntJ wild type mouse assessed as motor coordination at 20 mg/kg, sc and measured for 4 to 5.25 hrs by rotarod test; format: functional, organism-based; conditions: time 4-5.25 hrs
In short: (§5)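 Adult male WT and Fmr1 KO mice tested 4–5.5 h after s.c. 20 mg/kg or vehicle. Latency to fall or jump off the rotating cylinder recorded (max 3 min). Three trials per mouse, 30–40 min apart; per-mouse average latency compared.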

Mus musculus [9] = test: Protective activity in Fmr1 knockout FVB.129P2-Fmr1tm1Cgr/J mouse model of Fragile X syndrome assessed as motor coordination at 20 mg/kg, sc and measured for 4 to 5.25 hrs by rotarod test; format: functional, organism-based; conditions: time 4-5.25 hrs
In short: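 Adult male Fmr1 KO mice (FVB background, 10–17 wk old) got FRAX486 s.c. at 20 mg/kg as a 2 mg/mL solution in 20% (wt/vol) hydroxypropyl-β-cyclodextrin; vehicle-only controls. Rotarod was run 4–5.5 h after dosing. Latency to fall or jump off the rotating cylinder was recorded, with a maximum of 3 min. Three trials 30–40 min apart were averaged per mouse.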

Mus musculus [10] = test: Protective activity in FVB.129P2-Pde6b+ Tyr c-ch/AntJ wild type mouse assessed as decrease in counterclockwise revolutions at 20 mg/kg, sc for 5 days by open field assay; format: functional, organism-based; conditions: time 5.0 day; in short: as §2
[11] = Drug concentration in FVB.129P2 mouse brain at 20 mg/kg,sc and measured after 1 hrs by LC-MS/MS analysis; format: ADME, organism-based; conditions: read-out: Ct
In short: (§6)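 WT FVB.129P2 mice got one s.c. injection of 20 mg/kg (2 mg/mL in 20% hydroxypropyl-β-cyclodextrin). Blood and forebrain were collected at time points from 15 min to 24 h. Forebrain was weighed, snap-frozen and homogenized in 2 volumes of cold PBS. Drug quantified by LC-MS/MS. n = 2–3, mean ± SEM.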

Mus musculus [12] = test: as §3, with “sound-induced wild running” for “sound-induced seizure”, “at 20” for “at 10”, “assay (Rvb=100%)” for “assay (Rvb=96%)”; format: functional; design: scale not given: the % may be the effect or the level left; conditions: time 5 day; in short: as §4
Mus musculus [13] = test: Protective activity in Fmr1 knockout FVB.129P2-Fmr1tm1Cgr/J mouse assessed as decrease in apical dendritic spine density in layer II/III pyramidal neurons segment 6 at 20 mg/kg, sc and measured after 8 hrs by Golgi-Cox technique analysis; format: functional, organism-based; in short: as §1
Mus musculus [14] = test: as §3, with “sound-induced wild running” for “sound-induced seizure”, “assay (Rvb=100%)” for “assay (Rvb=96%)”; format: functional; design: scale not given: the % may be the effect or the level left; conditions: time 5 day; in short: as §4
Mus musculus [15] = test: Protective activity in Fmr1 knockout FVB.129P2-Fmr1tm1Cgr/J mouse model of Fragile X syndrome assessed as increase in testicular weight at 20 mg/kg, sc for 21 days; format: functional, organism-based; conditions: time 21.0 day
[16] = target: Serine/threonine-protein kinase PAK 2 (Homo sapiens, UniProt Q13177); test: Inhibition of PAK2 (unknown origin) by Z'-LYTE functional assay
In short: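 Full-length PAK isoforms phosphorylating an optimized peptide substrate in a Z-LYTE biochemical kinase assay, 10-point inhibitor titration. Duplicates (n = 2, mean ± SEM) plotted semilog; IC50 from a variable-slope sigmoidal dose–response fit.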

Mus musculus [17] = test: Protective activity in Fmr1 FVB.129P2-Pde6b+ Tyr c-ch/AntJ wild type mouse assessed as change in basal dendritic spine density in cortical neuron at 20 mg/kg, sc and measured after 8 hrs by Golgi-Cox technique analysis; format: functional, organism-based; conditions: Cortical neurone
Mus musculus [18] = test: Protective activity in Fmr1 knockout FVB.129P2-Fmr1tm1Cgr/J mouse model of Fragile X syndrome assessed as balance on accelerating rotarod at 20 mg/kg, sc and measured for 4 to 5.25 hrs by rotarod test; format: functional, organism-based; conditions: time 4-5.25 hrs; in short: as §5
[19] = Drug concentration in FVB.129P2 mouse plasma at 20 mg/kg,sc and measured upto 18 hrs by LC-MS/MS analysis; format: ADME, organism-based; in short: as §6
Mus musculus [20] = test: Protective activity in Fmr1 knockout FVB.129P2-Fmr1tm1Cgr/J mouse assessed as decrease in apical dendritic spine density in layer II/III pyramidal neurons segment 7 at 20 mg/kg, sc and measured after 8 hrs by Golgi-Cox technique analysis; format: functional, organism-based; in short: as §1

Sequence of Serine/threonine-protein kinase PAK 2 (Q13177 whole entry, canonical isoform): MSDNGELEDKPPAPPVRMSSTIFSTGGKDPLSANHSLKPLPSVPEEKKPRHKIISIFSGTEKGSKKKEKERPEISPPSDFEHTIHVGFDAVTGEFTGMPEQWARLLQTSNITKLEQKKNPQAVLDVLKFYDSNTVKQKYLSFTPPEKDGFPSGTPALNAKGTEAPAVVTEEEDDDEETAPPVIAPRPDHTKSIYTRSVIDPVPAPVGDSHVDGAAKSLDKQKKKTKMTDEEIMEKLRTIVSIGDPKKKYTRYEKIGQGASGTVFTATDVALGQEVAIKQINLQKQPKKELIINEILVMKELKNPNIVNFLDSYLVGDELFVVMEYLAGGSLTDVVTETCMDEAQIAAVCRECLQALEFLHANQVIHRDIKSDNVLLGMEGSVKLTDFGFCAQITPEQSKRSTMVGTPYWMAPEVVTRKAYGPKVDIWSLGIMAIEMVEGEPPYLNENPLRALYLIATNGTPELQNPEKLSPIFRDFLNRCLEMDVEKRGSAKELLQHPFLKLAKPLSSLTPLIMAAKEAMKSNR

- Tmax [2]: 15 min
- concentration at 1 h [11]: 155 ng/g
- IC50 [16]: 39.5 nM
- concentration at 18 h [19]: > 100 ng/mL
SMILES: CCn1c(=O)c(-c2ccc(Cl)cc2Cl)cc2cnc(Nc3ccc(N4CCNCC4)c(F)c3)nc21
- Activity (Mus musculus [1]): inactive
- Activity (Mus musculus [3]): Active
- Activity (Mus musculus [4]): Active
- Activity (Mus musculus [5]): Active
- Activity (Mus musculus [6]): inactive
- Activity (Mus musculus [7]): 50%
- Activity (Mus musculus [8]): inactive
- Activity (Mus musculus [9]): inactive
- Activity (Mus musculus [10]): Active
- Activity (Mus musculus [12]): 54%
- Activity (Mus musculus [13]): inactive
- Activity (Mus musculus [14]): 75%
- Activity (Mus musculus [15]): inactive
- Activity (Mus musculus [17]): inactive
- Activity (Mus musculus [18]): inactive
- Activity (Mus musculus [20]): inactive
